Screening results from PubChem.
In the library only some 4.5% were active in any assay of this set; here they are far more common.
CHO parental Ca: counter-screen for OX1R antagonists: effect in parental CHO cells; AID 463079; hit rate 0.63% among 330,000; inhibition, % at 5.6 µM; parental CHO-K1, ATP-induced calcium, Fluo-8 fluorescence;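 active = inhibition above that plate's mean sample inhibition plus 3 SD, cut at about 26% in these data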
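Material – parental CHO cells · Reagent – ATP stimulus · Compound – single nominal dose of 5.6 µM per compound · Detection – Fluo-8 fluorescence · Read-out basis – percent inhibition of calcium signal · Controls – ATP-challenged DMSO wells low, unchallenged DMSO wells high · Repeats – no replicates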
TAAR1 ag: human TAAR1 agonism; Q96RJ0; activation, % at 3 µM; AID 624467; CHO RD-HGA16 TAAR1, Fluo-8 calcium fluorescence; vehicle wells 0%, saturating PEA agonist 100%; hit rate 0.99% among 360,000;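 active = activation above the mean activation of all test compounds in the run plus 3 SD, cut at about 38% in these data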
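Repeats: no replicates (n 1) | Material: CHO-derived RD-HGA16 cells with stable Gα16 and human TAAR1 | Technique: Kinetic Fluo-8 calcium fluorescence | Schedule: 17-24 h seeding, 75 min 37 °C dye, 30 min RT | Evaluation: % activation from peak over basal fluorescence ratio, DMSO-to-PEA scaled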
OX1R antag-1: human HCRTR1 antagonism. O43613. CHO/OX1R cells, Fluo-8 calcium fluorescence, orexin A. inhibition, % at 5 µM. hit rate 0.43% among 330,000. AID 434989;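 active = inhibition above its plate's threshold, mean inhibition of all tested compounds on the plate plus 3 SD, cut at about 37% in these data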
Target sequence (O43613 whole entry, looked up): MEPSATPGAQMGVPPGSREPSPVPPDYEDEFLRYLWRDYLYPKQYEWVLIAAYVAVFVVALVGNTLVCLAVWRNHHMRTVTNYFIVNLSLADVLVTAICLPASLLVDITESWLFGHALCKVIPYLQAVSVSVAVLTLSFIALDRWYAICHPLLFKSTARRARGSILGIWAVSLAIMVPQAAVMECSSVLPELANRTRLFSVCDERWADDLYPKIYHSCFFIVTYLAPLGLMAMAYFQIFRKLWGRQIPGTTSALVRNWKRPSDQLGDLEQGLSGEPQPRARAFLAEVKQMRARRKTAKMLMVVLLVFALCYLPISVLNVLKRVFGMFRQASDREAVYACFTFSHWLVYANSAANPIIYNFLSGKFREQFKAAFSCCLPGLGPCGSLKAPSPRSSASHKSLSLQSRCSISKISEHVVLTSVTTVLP
GPR7 antag: antagonists of human GPR7 (neuropeptides B/W receptor 1). P48145. GPR7-expressing cells, fluorescence antagonist assay. inhibition, % at 4.4 µM. hit rate 1.1% among 290,000. AID 1861; in the data active = inhibition above about 16%, passing the limit was not always enough;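 also: cells stimulated with the agonist NPW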
Target sequence (P48145 whole entry, looked up): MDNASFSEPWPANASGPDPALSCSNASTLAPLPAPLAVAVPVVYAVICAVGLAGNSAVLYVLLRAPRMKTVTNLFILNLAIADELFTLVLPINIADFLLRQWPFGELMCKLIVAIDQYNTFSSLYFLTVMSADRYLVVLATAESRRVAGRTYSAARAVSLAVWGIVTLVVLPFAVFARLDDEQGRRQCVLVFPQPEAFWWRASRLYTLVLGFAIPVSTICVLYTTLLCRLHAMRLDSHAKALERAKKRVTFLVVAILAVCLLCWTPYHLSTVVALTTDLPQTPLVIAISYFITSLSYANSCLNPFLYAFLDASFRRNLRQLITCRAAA
OX1R antag-2: OX1R (human) antagonism; OX1R-expressing cells, FRET antagonist read-out; inhibition, % at 6.6 µM; hit rate 1.8% among 330,000; in the data active = inhibition mostly above about 38%, no sharp cut-off; inactive = mostly below about 40%
TAAR1 antag: human TAAR1 antagonism | AID 624466 | inhibition, % at 3 µM | CHO RD-HGA16 TAAR1, Fluo-8 calcium fluorescence, antagonist | hit rate 1.5% among 360,000;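 active = inhibition above a per-plate cutoff, the mean inhibition of test compounds on that plate plus 3 SD, cut at about 49% in these data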
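System: RD-HGA16 CHO cells with stable hTAAR1 and Gα16 | Probe or stimulus: EC80 β-phenethylamine stimulus | Dosing: 3 µM, single point | Times: Dye loading 75 min at 37 °C, then 30 min room temperature | Measured by: Fluo-8 calcium-sensitive fluorescence | Read-out basis: % inhibition of agonist calcium response | Replicates: n of 1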
TAAR1 nonsel count: nonselective antagonism, TAAR1 counter-screen. shares compounds with TAAR1 antag. counterscreen cell line, calcium fluorescence, antagonist mode. inhibition, % at 3 µM. hit rate 77% among 2,400. AID 651780; in the data active = inhibition above about 22%;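 also: CHO-Ga16 host cells stimulated with ATP at an EC80 level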
TAAR1 ant conf: human TAAR1 antagonism, confirmed. shares compounds with TAAR1 antag. TAAR1-expressing cells, fluorescence antagonist read-out. inhibition, % at 3 µM. hit rate 40% among 2,400. AID 651785; in the data active = inhibition above about 49%;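 also: CHO-Ga16 host cells challenged with agonist PEA near its EC80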
Ga16 ag counter: counter-screen for TAAR1 antagonists: nonselective Ga16 agonists. shares compounds with TAAR1 antag. Ga16-expressing cells, calcium fluorescence, agonist counterscreen. activation, % at 3 µM. hit rate 18% among 2,400. AID 651953; in the data active = activation above about 12%
TAAR1 ag count: counter-screen for human TAAR1 antagonists: TAAR1 agonists | hTAAR1 cell line, fluorescence activation, agonist mode | activation, % at 3 µM | hit rate 2% among 2,400 | shares compounds with TAAR1 antag; in the data active = activation above about 37%;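 also: CHO cells stably expressing TAAR1 with calcium dye readout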
Of the large screens only hits and unclear results are named; the others gave an inactive call (follow-up assays come after a bar, where shown).

COc1ccc(N(CC(=O)NCCSc2ccccc2)S(=O)(=O)c2ccccc2)cc1	TAAR1 antag 65 | TAAR1 nonsel count 22 | TAAR1 ant conf inactive | Ga16 ag counter inactive | TAAR1 ag count inactive
Cc1ccc(CSCCNC(=O)/C=C/c2ccccc2Cl)cc1	TAAR1 antag 52 | TAAR1 nonsel count 25 | TAAR1 ant conf inactive | Ga16 ag counter inactive | TAAR1 ag count inactive
O=S(=O)(c1cnc(Cl)c(Br)c1)N1CCCCCC1	none
CC(OC(=O)c1cnccn1)C(=O)Nc1nc(-c2cccc([N+](=O)[O-])c2)cs1 (stereo not drawn)	TAAR1 antag 52 (no result: GPR7 antag) | TAAR1 nonsel count 24 | TAAR1 ant conf inactive | Ga16 ag counter inactive | TAAR1 ag count inactive
Cc1cccc2sc(NNC(=O)c3cc(-c4cccs4)nc4ccccc34)nc12	TAAR1 antag 68 | TAAR1 nonsel count 51 | TAAR1 ant conf 54 | Ga16 ag counter 15 | TAAR1 ag count inactive
COc1ccccc1CC(=O)NCCCc1ccccc1	none
CCn1c2ccccc2c2cc(CN3CCN(S(C)(=O)=O)CC3)ccc21	none
CC(=O)c1cccc(NC(=O)COC(=O)CC2CC3CCC2C3)c1 (stereo not drawn)	none (no result: GPR7 antag)
COc1ccc(C2SCCN2C(=S)Nc2ccc(F)cc2)cc1 (stereo not drawn)	none
CCOC(=O)C1=CCN(S(=O)(=O)c2ccccc2Br)C1c1cccc(F)c1 (stereo not drawn)	none (no result: CHO parental Ca, OX1R antag-1, GPR7 antag, OX1R antag-2)
CN(C)S(=O)(=O)c1cccc(NC(=O)c2c[nH]c3ccccc23)c1	TAAR1 antag 56 | TAAR1 nonsel count 24 | TAAR1 ant conf 61 | Ga16 ag counter inactive | TAAR1 ag count 54
O=C(CSc1nc(-c2ccccc2)nc2ccc(F)cc12)Nc1cccc(C(=O)O)c1	TAAR1 antag 63 | TAAR1 nonsel count 31 | TAAR1 ant conf 49 | Ga16 ag counter inactive | TAAR1 ag count inactive
COc1ccc(N(CC(=O)NCCSc2ccccc2)S(=O)(=O)c2ccccc2)c(OC)c1	TAAR1 antag 59 (no result: GPR7 antag) | TAAR1 nonsel count 33 | TAAR1 ant conf 55 | Ga16 ag counter inactive | TAAR1 ag count inactive
Cc1n[nH]c(C)c1S(=O)(=O)N(CC(=O)NC1CCCC1)c1ccc(C(C)C)cc1	TAAR1 antag 61 | TAAR1 nonsel count 22 | TAAR1 ant conf inactive | Ga16 ag counter inactive | TAAR1 ag count inactive
CC1(C(=O)NCC2CCCCC2)CCN1C(=O)Cc1ccc(-c2ccccc2)cc1 (stereo not drawn)	none (no result: CHO parental Ca, OX1R antag-1, GPR7 antag, OX1R antag-2)
CC(C)(C)CC(=O)Nc1nnc(C(F)(F)F)s1	none
CC1=NN(c2nc(N)nc(/C(C#N)=C/c3ccc([N+](=O)[O-])o3)n2)C(C)(C)C1	TAAR1 antag 59 (no result: CHO parental Ca, OX1R antag-1, GPR7 antag, OX1R antag-2) | TAAR1 nonsel count 57 | TAAR1 ant conf 66 | Ga16 ag counter 23 | TAAR1 ag count inactive
CCOc1ccccc1NC(=O)c1cc(-c2ccccn2)nc2ccccc12	TAAR1 antag 55 (no result: GPR7 antag) | TAAR1 nonsel count inactive | TAAR1 ant conf inactive | Ga16 ag counter inactive | TAAR1 ag count inactive
O=C(CN1CCCCCC1)Nc1ccc(F)c(F)c1	none
CCOC(=O)C1=C(C)NC(C)=C(C(=O)OCC)C1C(=O)OCC(=O)NCc1ccccc1	none (no result: GPR7 antag)
Cc1ccc2c(c1)-c1c(cnn1CC(=O)N1CCCN(Cc3ccccc3F)C1)CO2	OX1R antag-2 43, TAAR1 antag 75 | TAAR1 nonsel count 28 | TAAR1 ant conf 52 | Ga16 ag counter inactive | TAAR1 ag count inactive
COc1cc(-c2cc(C(=O)Nc3cccc(S(=O)(=O)N(C)C)c3)c3ccccc3n2)cc(OC)c1OC	TAAR1 antag 54 | TAAR1 nonsel count 34 | TAAR1 ant conf 49 | Ga16 ag counter inactive | TAAR1 ag count inactive
COC(=O)c1sc(-c2ccc(C(C)(C)C)cc2)cc1NC(=O)c1ccccc1C(=O)O	none
O=C(Nc1ccc(-c2cn3ccsc3n2)cc1)C1COc2ccccc2O1 (stereo not drawn)	TAAR1 antag 60 | TAAR1 nonsel count 38 | TAAR1 ant conf 56 | Ga16 ag counter 15 | TAAR1 ag count inactive
Cc1nc(N2CCN(Cc3ccc4c(c3)OCO4)CC2)c2oc3ccccc3c2n1	TAAR1 antag 72 (no result: CHO parental Ca, OX1R antag-1, GPR7 antag, OX1R antag-2) | TAAR1 nonsel count inactive | TAAR1 ant conf inactive | Ga16 ag counter inactive | TAAR1 ag count inactive
O=C(Nc1cccc(S(=O)(=O)NC2=NCCCCC2)c1)c1cc(-c2ccccc2)nc2ccccc12	TAAR1 antag 63 | TAAR1 nonsel count 28 | TAAR1 ant conf 50 | Ga16 ag counter inactive | TAAR1 ag count inactive
COc1ccc(-c2cc(C(=O)Nc3ccc(O)cc3)c3ccccc3n2)cc1OC	TAAR1 antag 62 | TAAR1 nonsel count 33 | TAAR1 ant conf inactive | Ga16 ag counter inactive | TAAR1 ag count inactive
COc1cc(/C=N\NC(=O)c2cccnc2)ccc1OC(=O)c1ccccc1Cl	TAAR1 antag 54 | TAAR1 nonsel count 28 | TAAR1 ant conf inactive | Ga16 ag counter 16 | TAAR1 ag count inactive
COc1cccc(OCc2cc(C(=O)N(Cc3ccccc3)CC3CC3)no2)c1	TAAR1 antag 54 | TAAR1 nonsel count 28 | TAAR1 ant conf inactive | Ga16 ag counter inactive | TAAR1 ag count inactive
COC(=O)[C@]12C[C@H](CC(=O)N3CCCCC3)C(=O)N(Cc3ccccc3)C1=C[C@H](C(C)(C)C)O[C@@H]2C	none (no result: CHO parental Ca, OX1R antag-1, GPR7 antag, OX1R antag-2)
Cc1ccc(C2(CCNC(C)c3cccs3)CCOC(C(C)C)C2)cc1 (stereo not drawn)	none (no result: CHO parental Ca, OX1R antag-1, OX1R antag-2)
O=C(COC(=O)c1ccccc1Nc1ccc(SC(F)F)cc1)NCc1ccco1	TAAR1 antag 52 | TAAR1 nonsel count inactive | TAAR1 ant conf inactive | Ga16 ag counter inactive | TAAR1 ag count inactive
CSCC(C)N1CCC(n2nccc2NC(=O)c2ccccc2C)CC1 (stereo not drawn)	none
COc1ccc(-c2cc(C(=O)Nc3cccc(S(=O)(=O)NCc4ccco4)c3)c3ccccc3n2)cc1OC	TAAR1 antag 75 | TAAR1 nonsel count 37 | TAAR1 ant conf 57 | Ga16 ag counter inactive | TAAR1 ag count inactive
COc1cccc(NC(=O)CCN2CCN(C)CC2)c1	none
C[C@H](CO)N1C[C@H](C)[C@@H](CN(C)Cc2ccc(C(F)(F)F)cc2)OCc2cnnn2CCCC1=O	none (no result: CHO parental Ca, OX1R antag-1, GPR7 antag, OX1R antag-2)
CCC(=O)C1CCCN(C(=O)CCc2nnc(-c3ccc4c(c3)OCO4)o2)C1 (stereo not drawn)	none
Cc1c(C(=O)NNC(=O)c2ccccc2O)oc2ccccc12	none (no result: CHO parental Ca, OX1R antag-1, GPR7 antag, OX1R antag-2)
O=[N+]([O-])c1ccc(O)c(CNCc2ccccc2)c1	none (no result: CHO parental Ca, OX1R antag-1, GPR7 antag, OX1R antag-2)
